Assay outcomes: PubChem, Johns Hopkins Ion Channel Center
RGS4 act – potentiators or activators of RGS4; HEK293 M3R/inducible RGS4, carbachol calcium flux Fluo4; active compounds read low; B-score at 10 µM; 310,000 compounds, 0.92% hits; AID 463111;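 active means B-score of the integrated calcium signal more than 4 SD below the library mean, with starting fluorescence not abnormally high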;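 further: negative B-score means reduced calcium response which marks RGS4 activation or potentiation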
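System – HEK293 FlpIn-TREx cells, stable M3R, doxycycline-inducible RGS4 · Reagent – ECmax carbachol challenge · Times – compound preincubation 20 min at room temperature before agonist · Technique – Fluo4 fluorescence kinetic imaging of calcium · Measure – B score of integrated Fluo4 ratio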
RGS4 block – inhibitors of human RGS4 | AID 463165 | 310,000 compounds, 0.45% hits | B-score at 10 µM | P49798 | HEK293 M3R/RGS4 inducible, Fluo-4 calcium flux; active compounds read high; triggered by carbachol at its EC20;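 active means B-score, a plate-corrected calcium signal, over three deviations above library mean, with baseline fluorescence within five deviations of library mean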;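 further: RGS4 expression induced by doxycycline in cells with stable M3 receptor; B-score is computed from the integrated fluorescence ratio over baseline after carbachol; higher B-score means a larger calcium signal and so more RGS4 inhibition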
Target sequence (P49798 whole entry, looked up): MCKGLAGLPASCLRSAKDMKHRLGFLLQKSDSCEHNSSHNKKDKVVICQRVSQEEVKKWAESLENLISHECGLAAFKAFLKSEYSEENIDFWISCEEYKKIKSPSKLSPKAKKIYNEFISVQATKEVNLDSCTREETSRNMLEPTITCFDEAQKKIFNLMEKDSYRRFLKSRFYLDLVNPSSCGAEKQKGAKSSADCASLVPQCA
MrgX1 allo act – human MrgX1 positive allosteric modulation, primary screen. Q96LB2. MrgX1-HEK293, Fluo-4 calcium flux, FDSS; active compounds read high. B-score at 10 µM. AID 588675. 310,000 compounds, 0.63% hits;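 active means plate-corrected calcium response at least 3 library SD above typical, normal starting fluorescence, not activating the receptor alone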;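 further: compound read alongside a low EC10 to EC30 dose of BAM8-22 agonist; peak minus trough fluorescence over baseline measured at the second addition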
Target sequence (Q96LB2 whole entry, looked up): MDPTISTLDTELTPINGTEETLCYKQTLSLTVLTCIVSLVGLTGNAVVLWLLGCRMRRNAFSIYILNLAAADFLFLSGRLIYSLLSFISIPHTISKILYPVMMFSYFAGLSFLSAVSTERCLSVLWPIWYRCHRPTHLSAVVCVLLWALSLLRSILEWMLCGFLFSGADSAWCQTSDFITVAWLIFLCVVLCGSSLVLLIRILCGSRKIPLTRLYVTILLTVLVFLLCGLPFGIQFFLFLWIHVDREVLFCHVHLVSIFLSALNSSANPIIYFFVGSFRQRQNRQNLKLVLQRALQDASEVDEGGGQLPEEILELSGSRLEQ
MrgX1 agonist – activates human MrgX1 receptor signaling; B-score at 10 µM; 310,000 compounds, 0.44% hits; AID 588627; MrgX1-HEK293 cells, Fluo-4 calcium fluorescence, agonist mode; active compounds read high; Q96LB2;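 active means calcium response B-score plate-corrected fluorescence ratio at least 3 library SD, with starting fluorescence B-score inside 5 SD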
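Test system: Stable human MrgX1 HEK293 cell line | Schedule: Overnight plating before 1 h dye loading | Read-out basis: Baseline-normalised fluorescence change ratio, B-scored | Detection: Kinetic calcium dye fluorescence, Fluo-4 NW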
MrgX1 antag – human MrgX1 receptor antagonism, primary screen | Q96LB2 | MRGX1-HEK293 calcium flux, Fluo-4, BAM8-22 antagonism; active compounds read low | B-score at 10 µM | 310,000 compounds, 1.3% hits | AID 588676;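 active means calcium-response B-score plate-corrected more than 3 library SD below zero, starting fluorescence within 5 deviations, no agonist response on first addition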;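 further: peak minus trough fluorescence over baseline after final BAM8-22 challenge near maximal dose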
MrgX1 ant reconf – confirmation of human MrgX1 receptor antagonists | shares compounds with MrgX1 antag | MrgX1-HEK293, BAM8-22 calcium flux, Fluo-4; active compounds read low | 2,300 compounds, 19% hits | remaining BAM8-22 calcium response % of control (active compounds read low), % at 10 µM;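 active means remaining agonist calcium response no higher than 100% minus 3 SD of agonist-only control wells, with starting fluorescence near control levels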;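 further: agonist BAM8-22 given at a near maximal EC90 to ECmax level; peak minus minimum fluorescence divided by baseline after agonist addition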
HEK293 Ca flux – activity in parental HEK293 cells lacking MrgX1 | shares compounds with MrgX1 antag | Fluo-4 calcium fluorescence, FDSS | fluorescence ratio F(max-min)/F0 at 10 µM | 4,000 compounds, 2% hits;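 active means duplicate-averaged calcium fluorescence ratio at least three times the standard deviation of buffer wells, a nonspecific response in parental cells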
HEK293 Ca counter – MrgX1 allosteric activator counter-screen hit in parental HEK293 cells; shares compounds with MrgX1 antag; parental HEK293 calcium flux, Fluo-4 fluorescence ratio; active compounds read high; fluorescence ratio F(max-min)/F0 at 10 µM; 4,000 compounds, 0.4% hits; AID 624114;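 active means calcium fluorescence ratio, averaged over duplicates, at least 3 SD of the buffer-well ratio, meaning a nonspecific response in receptor-free cells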;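 further: untransfected parental HEK293 lacking MrgX1 used as counterscreen for MrgX1 allosteric activators; fluorescence change taken during the second addition on a kinetic imager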
HEK293 Ca cntr2 – activity in parental HEK293 cells lacking MrgX1 receptor. shares compounds with MrgX1 antag. Fluo-4 calcium fluorescence (FDSS); active compounds read high. fluorescence ratio F(max-min)/F0 at 10 µM. 4,000 compounds, 8.7% hits. AID 624115;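 active means calcium fluorescence ratio at least three times the spread of buffer wells, meaning a non-specific response in parental cells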
Numbers without * were called inactive; i = inactive; · = no result shown; ! = not active in a repeat. The list is not random: actives were taken first. Their share in the collection is about 3.5%.

SMILES | RGS4 act | RGS4 block | MrgX1 allo act | MrgX1 agonist | MrgX1 antag | MrgX1 ant reconf | HEK293 Ca flux | HEK293 Ca counter | HEK293 Ca cntr2
Cc1ccc(S(=O)(=O)N2[C@@H](c3ccc(Cl)cc3)C(C(=O)O)=CC[C@H]2c2cccs2)cc1 | · | · | i | i | i | · | · | · | ·
O=C(OCc1nc2ccsc2c(=O)[nH]1)c1ccc(Cl)s1 | i | i | i | i | i | · | · | · | ·
COc1ccccc1C(=O)Nc1ccc2c(c1)nc(CCNC(=O)c1ccco1)n2C | i | i | i | i | i | · | · | · | ·
COc1cc(NS(C)(=O)=O)ccc1Nc1c2ccccc2nc2ccccc12 | · | · | i | i | -6.7* | i | i | i | i
C#CCOc1c(Cl)cc(/C=C2/C(=O)ON=C2C)cc1OC | i | i | i | i | i | · | · | · | ·
Cn1c(=O)n(C)c2cc(NC(=O)Cc3ccccc3[N+](=O)[O-])ccc21 | i | i | i | i | i | · | · | · | ·
C=CCSc1n[nH]c2nc3c(c(=O)n12)C1(CCCC1)Cc1ccccc1-3 | · | · | i | i | i | · | · | · | ·
O=C(NNC(=S)NC(=O)c1sc2ccccc2c1Cl)c1ccc(Cl)cc1 | i | i | i | i | -18* | i | i | i | i
Cc1ccc(NC(=O)CSc2ncn(-c3ccccc3)n2)cc1C | i | i | i | i | i | · | · | · | ·
O=c1[nH]c(C(F)(F)F)nc2c1nnn2Cc1ccccc1F | i | i | i | i | -5.2* | i | i | i | i
Cc1nc2ccc(NC(=O)Cc3ccc4c(c3)OCCO4)cc2s1 | i | i | i | i | -6.8* | i | i | i | i
CCCc1cc(=O)[nH]c(SCCN2C(=O)c3ccccc3C2=O)n1 | i | i | i | i | -5.3* | i | i | i | i
O=c1c2ccccc2nc(/C=C/c2cc(Br)ccc2O)n1CCO | i | i | i | i | i | · | · | · | ·
Cc1nn(C)c(C)c1CNC(=O)c1nn2c(c1Cl)NC(c1cccs1)CC2C(F)(F)F (stereo not given) | i | i | i | i | -8.7* | i | i | i | i
CCN1CCCC1CNC1=NCCCCC1 (stereo not given) | i | i | i | i | -5.2* | 83%* | i | i | i
Cc1ccccc1N1CC(C(=O)Nc2ccncc2)CC1=O (stereo not given) | i | i | i | i | i | · | · | · | ·
Cc1cccc(NS(=O)(=O)c2ccc(C(=O)NCC(c3ccccc3)N(C)C)cc2)c1C (stereo not given) | i | i | i | i | -5.2* | 85%* | i | i | i
Cc1cccc(NC(=O)CCN2CCN(C/C=C/c3ccccc3)CC2)c1 | i | i | i | i | -6.1* | i | i | i | i
Cc1cccc(C(=O)NCC(=O)N2CCN(S(=O)(=O)c3ccccc3)CC2)c1 | i | i | i | i | -4.6* | i | i | i | i
Cc1cc(C)nc(NS(=O)(=O)c2ccc(N)cc2)n1 | i | i | i | i | -4.7*! | i | i | i | i
Clc1ccc2nnnc(-c3ccccc3)c2c1 | i | i | i | i | -4.6* | i | i | i | i
Cc1noc(C)c1C(=O)NCCCN1CCCC1=O | i | i | i | i | -4.9* | 81%* | i | i | i
COCC(=O)n1nc(-c2ccc(Cl)cc2)nc1NCc1ccc(F)cc1 | i | i | i | i | -4.9* | 81%* | i | i | i
Cn1cccc1C1NC(=O)c2c(sc3c2CCC(C(C)(C)C)C3)N1 (stereo not given) | i | i | i | i | i | · | · | · | ·
